Test results from ChEMBL document CHEMBL4359913, “Identification and characterization of benzo[d]oxazol-2(3H)-one derivatives as the first potent and selective small-molecule inhibitors of chromodomain protein CDYL” (Eur J Med Chem, 2019).
Calls of active or inactive are those of the source.

Columns and labels:
Type in all cases: cell-based
[1] = molecular target: T1, Chromodomain Y-like protein (Homo sapiens) (UniProt Q9Y232); test: Inhibition of CDYL in human SH-SY5Y cells assessed as increase in VGF mRNA expression incubated for 24 hrs by RT-qPCR analysis
T1 sequence (whole entry): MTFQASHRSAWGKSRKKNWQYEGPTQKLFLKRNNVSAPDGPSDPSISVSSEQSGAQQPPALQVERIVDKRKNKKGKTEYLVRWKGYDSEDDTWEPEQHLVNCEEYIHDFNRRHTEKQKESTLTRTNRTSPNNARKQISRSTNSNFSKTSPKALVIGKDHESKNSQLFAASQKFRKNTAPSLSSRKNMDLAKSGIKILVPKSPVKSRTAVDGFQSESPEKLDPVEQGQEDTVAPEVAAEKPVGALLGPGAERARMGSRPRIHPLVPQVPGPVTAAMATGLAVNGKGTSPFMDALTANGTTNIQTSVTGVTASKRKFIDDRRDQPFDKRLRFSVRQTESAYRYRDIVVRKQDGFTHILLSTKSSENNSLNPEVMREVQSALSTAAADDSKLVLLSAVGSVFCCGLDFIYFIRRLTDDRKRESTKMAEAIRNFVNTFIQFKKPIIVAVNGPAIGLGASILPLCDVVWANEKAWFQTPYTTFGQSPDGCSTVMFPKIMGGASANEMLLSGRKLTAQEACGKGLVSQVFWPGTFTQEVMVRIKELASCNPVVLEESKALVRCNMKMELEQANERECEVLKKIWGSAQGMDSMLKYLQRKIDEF
Procedure, shortened: (§1)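 SH-SY5Y or HEK-293T cells grown in DMEM with 10% FBS and treated with compound for 24 h. mRNA quantified by SYBR green RT-qPCR after DNase treatment, 2^-ΔΔCt method with GAPDH as reference, relative to DMSO. Mean ± S.E.M. of triplicate experiments, Student's t-test.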

[2] = molecular target: T1, Chromodomain Y-like protein (Homo sapiens); test: Inhibition of CDYL in human HEK293T cells assessed as increase in MYT1 mRNA expression at 50 to 200 uM incubated for 24 hrs by RT-qPCR analysis; procedure, shortened: as §1
[3] = molecular target: T1, Chromodomain Y-like protein (Homo sapiens); test: Inhibition of CDYL in human SH-SY5Y cells assessed as decrease in enrichment of CDYL at VGF promoter site at 150 uM incubated for 24 hrs by ChIP-qPCR analysis
Procedure, shortened: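 About 1×10^7 SH-SY5Y cells given 150 µM compound or DMSO for 24 h, fixed in 1% formaldehyde for 10 min. Chromatin immunoprecipitated overnight-style (12 h, 4 °C) with CDYL or H3K27me3 antibody, captured on Protein A/G beads, washed, decrosslinked at 65 °C. Promoter DNA quantified by qPCR, mean ± S.E.M. of triplicate experiments, Student's t-test.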

O=C(Cn1c(=O)oc2ccccc21)N1CCC(N2CCCC2)CC1
active: Activity [1] Dose-dependent effect | Activity [2] | inhibition [3]
